Assay results taken from paper PMC4070457 (Drugs in R&D, 2014).

How the values were obtained:
[1] = Tolerability / toxicity observation during the pharmacokinetic studies; type: in vivo, Sprague-Dawley rats
Procedure, shortened: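 Male Sprague-Dawley rats with jugular catheters were watched for toxic signs, including chromodacryorrhea, while on the pharmacokinetic study. Nine rats each received 25 mg/kg IV and 25 mg/kg PO (gavage) in saline, with sampling to 8 h. Separate IV dosing was at 10, 25 and 75 mg/kg. Animals were killed in a CO2 chamber after each study.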

[2] = cited from earlier work
[3] = oral 20 mg/kg, acyl carbon radiolabelled FA; cited from earlier work
[4] = cited from earlier work; remark: listed apart in the source
[5] = Pharmacokinetics of FA after IV and oral; type: in vivo, Sprague-Dawley rats; conditions: for clearance: Sprague-Dawley, rat, serum, iv
HNSCC = conditions: oral dose of 25 mg/kg per day; cited from earlier work

For `CCCCc1ccc(C(=O)O)nc1` [fusaric acid, 5-butlypicolinic acid], the “Toxicity (i.e., chromodacyrea)” value ([1]; 25 mg/kg IV and PO, nine animals) is given as “not observed”, the adverse effects ([1]; IV doses of 10, 25, and 75 mg/kg) is given as “no adverse effects observed” and the “FA excreted unchanged in the urine” value [2] is given as under 5%. For the same molecule, the “calculated FA concentration at peak radioactivity” value [3] was 42 ± 7.4 µg/mL, the “dose at which adverse effects were observed” value [4] was 100 mg/kg and the “time until FA serum concentration fell below the lower limit of quantitation (10 µM)” value ([5]; 25 mg/kg IV or PO, all animals) was at most 4 h. The “Vd (apparent volume of distribution)” value ([5]; 25 mg/kg oral, average) was 182 ± 27 mL, the clearance ([5]; 10 mg/kg, 10 mg/kg IV) was 0.783 mL/min and the clearance ([5]; 25 mg/kg, 25 mg/kg IV) was 1.35 mL/min. For the same molecule, the “efficacy toward HNSCC” value (HNSCC) was “efficacious”.
